# Data reported in ChEMBL document CHEMBL1158602, “Dihydro-pyrano[2,3-b]pyridines and tetrahydro-1,8-naphthyridines as CB1 receptor inverse agonists: synthesis, SAR and biological evaluation” (Bioorg Med Chem Lett, 2010).
# Experiments:
# [1] = target: GABA-A receptor; agonist GABA site; assay: Partial agonist activity at human GABAA receptor; assay type: functional
# [2] = target: GABA-A receptor; agonist GABA site (Homo sapiens) (UniProt P14867+P47870+P28472+P48169+P34903+P18505+P47869+P31644+Q16445); assay: Partial agonist activity at human GABAA receptor at 3 uM; assay type: functional
# [3] = target: Cannabinoid receptor 1 (Homo sapiens, UniProt P21554); assay: Binding affinity to human CB1 receptor
# Sequence of Cannabinoid receptor 1 (P21554 whole entry): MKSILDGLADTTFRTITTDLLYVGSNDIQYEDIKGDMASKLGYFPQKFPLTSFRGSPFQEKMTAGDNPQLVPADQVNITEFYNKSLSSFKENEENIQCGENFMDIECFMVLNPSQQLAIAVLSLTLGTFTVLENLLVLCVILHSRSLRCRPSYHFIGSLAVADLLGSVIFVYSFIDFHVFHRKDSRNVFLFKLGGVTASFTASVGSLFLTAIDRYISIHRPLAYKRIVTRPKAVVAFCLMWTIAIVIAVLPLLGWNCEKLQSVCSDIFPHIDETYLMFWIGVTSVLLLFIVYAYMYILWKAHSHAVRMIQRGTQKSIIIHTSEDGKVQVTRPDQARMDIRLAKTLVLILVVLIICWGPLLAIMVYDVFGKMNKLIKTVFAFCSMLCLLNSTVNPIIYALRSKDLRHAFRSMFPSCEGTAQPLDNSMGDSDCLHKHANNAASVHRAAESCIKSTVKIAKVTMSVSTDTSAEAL
# [4] = target: Cannabinoid receptor 2 (Homo sapiens, UniProt P34972); assay: Binding affinity to human CB2 receptor
# Sequence of Cannabinoid receptor 2 (P34972 whole entry): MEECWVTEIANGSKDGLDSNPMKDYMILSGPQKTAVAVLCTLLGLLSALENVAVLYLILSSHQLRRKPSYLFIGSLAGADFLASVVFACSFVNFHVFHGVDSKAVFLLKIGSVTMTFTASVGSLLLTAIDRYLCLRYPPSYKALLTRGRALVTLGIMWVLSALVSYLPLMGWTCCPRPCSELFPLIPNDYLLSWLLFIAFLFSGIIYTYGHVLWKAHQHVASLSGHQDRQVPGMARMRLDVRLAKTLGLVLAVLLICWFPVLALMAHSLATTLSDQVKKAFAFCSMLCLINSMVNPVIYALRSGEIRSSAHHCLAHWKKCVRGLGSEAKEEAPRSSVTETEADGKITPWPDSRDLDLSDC
# [5] = system: Rattus norvegicus; assay: Toxicity in diet-induced obese rat assessed as change in body weight at 3 mg/kg, po after 18 hrs (RVb = 6 g); assay type: organism-based; set-up: dose 3 mg/kg, route oral; conditions: in vivo
# Summary of the method: (§1)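 Diet-induced obese rats dosed orally at 3 mg/kg and monitored for 18 h (overnight); body weight change and food intake compared with vehicle-treated animals.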
# [6] = system: Rattus norvegicus; assay: Toxicity in diet-induced obese rat assessed as suppression in food intake at 3 mg/kg, po after 18 hrs; assay type: organism-based; set-up: dose 3 mg/kg, route oral; conditions: in vivo
# [7] = Oral bioavailability in rat at 1 mg/kg, iv after 4 hrs; assay type: ADME, organism-based; conditions: in vivo
# [8] = Half life in rat at 1 mg/kg, iv after 4 hrs; assay type: ADME, organism-based; set-up: dose 1 mg/kg, route intravenous; conditions: in vivo
# [9] = Clearance in rat plasma at 1 mg/kg, iv after 4 hrs; assay type: ADME, organism-based; set-up: dose 1 mg/kg, route intravenous
# [10] = Drug level in rat brain at 1 mg/kg, iv after 4 hrs; assay type: ADME, organism-based; set-up: dose 1 mg/kg, route intravenous; conditions: read-out: Drug uptake
# Summary of the method: (§2)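 Rats given 1 mg/kg intravenously; brain and plasma drug concentrations measured 4 h after dosing, and the brain/plasma ratio taken from these levels.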
# [11] = Drug level in rat plasma at 1 mg/kg, iv after 4 hrs; assay type: ADME, organism-based; set-up: dose 1 mg/kg, route intravenous; conditions: read-out: Drug uptake; summary of the method: as §2
# [12] = Ratio of drug level in brain to plasma in rat at 1 mg/kg, iv after 4 hrs; assay type: ADME, organism-based; set-up: dose 1 mg/kg, route intravenous; conditions: brain and plasma; summary of the method: as §2
# [13] = target: Voltage-gated inwardly rectifying potassium channel KCNH2 (Homo sapiens, UniProt Q12809)
# Sequence of Voltage-gated inwardly rectifying potassium channel KCNH2 (Q12809 whole entry): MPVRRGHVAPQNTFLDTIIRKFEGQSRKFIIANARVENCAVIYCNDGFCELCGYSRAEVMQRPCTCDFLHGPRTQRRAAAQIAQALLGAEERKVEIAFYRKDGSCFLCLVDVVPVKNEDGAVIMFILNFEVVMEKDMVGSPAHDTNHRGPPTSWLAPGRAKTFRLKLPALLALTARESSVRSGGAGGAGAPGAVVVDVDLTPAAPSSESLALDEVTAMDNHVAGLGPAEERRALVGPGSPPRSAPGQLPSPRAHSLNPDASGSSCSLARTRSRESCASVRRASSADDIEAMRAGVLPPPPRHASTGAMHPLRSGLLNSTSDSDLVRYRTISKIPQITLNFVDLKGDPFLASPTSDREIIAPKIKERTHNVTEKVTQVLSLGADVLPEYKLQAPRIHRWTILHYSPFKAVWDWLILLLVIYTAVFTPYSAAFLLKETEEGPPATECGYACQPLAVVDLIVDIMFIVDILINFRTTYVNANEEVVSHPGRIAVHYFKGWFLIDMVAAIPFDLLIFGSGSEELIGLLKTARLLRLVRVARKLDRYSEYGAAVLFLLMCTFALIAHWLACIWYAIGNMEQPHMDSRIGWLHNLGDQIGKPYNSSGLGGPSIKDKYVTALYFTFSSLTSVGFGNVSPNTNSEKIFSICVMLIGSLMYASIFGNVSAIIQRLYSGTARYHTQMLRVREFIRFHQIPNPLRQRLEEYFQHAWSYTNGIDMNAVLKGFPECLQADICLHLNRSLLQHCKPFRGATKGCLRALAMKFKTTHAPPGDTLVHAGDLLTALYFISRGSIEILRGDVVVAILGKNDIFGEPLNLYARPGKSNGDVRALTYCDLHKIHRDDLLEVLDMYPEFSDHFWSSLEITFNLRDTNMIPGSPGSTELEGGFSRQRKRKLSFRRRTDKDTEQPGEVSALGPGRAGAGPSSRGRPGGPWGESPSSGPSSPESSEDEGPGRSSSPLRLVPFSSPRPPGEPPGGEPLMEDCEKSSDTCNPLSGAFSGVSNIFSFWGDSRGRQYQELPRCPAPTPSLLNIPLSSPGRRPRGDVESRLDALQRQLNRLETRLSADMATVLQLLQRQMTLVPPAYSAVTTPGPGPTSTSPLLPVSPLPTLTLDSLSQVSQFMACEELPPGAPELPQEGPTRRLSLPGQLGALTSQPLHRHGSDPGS
# [14] = system: Rattus norvegicus; assay: Toxicity in diet-induced obese rat assessed as change in body weight at 3 mg/kg, po after 18 hrs (RVb = 5 g); assay type: organism-based; set-up: dose 3 mg/kg, route oral; conditions: in vivo
# [15] = system: Rattus norvegicus; assay: Toxicity in diet-induced obese rat assessed as change in body weight at 3 mg/kg, po after 18 hrs (RVb = 7 g); assay type: organism-based; set-up: dose 3 mg/kg, route oral; conditions: in vivo; summary of the method: as §1
# [16] = system: Rattus norvegicus; assay: Toxicity in diet-induced obese rat assessed as change in body weight at 3 mg/kg, po after 18 hrs (RVb = 10 g); assay type: organism-based; set-up: dose 3 mg/kg, route oral; conditions: in vivo
SMILES,EC50 [1],Emax [2],IC50 [3],IC50 [4],Activity [5],Activity [6],bioavailability [7],half-life [8],clearance [9],concentration at 4 h [10],concentration at 4 h [11],Kp at 4 h [12],IC50 [13],Activity [14],Activity [15],Activity [16]
CC(C)(O)C(=O)c1oc2nc(-c3ccc(Cl)cc3Cl)c(-c3ccc(Cl)cc3)cc2c1NC(=O)CO,0.7 µM,18%,–,–,–,–,–,–,–,–,–,–,–,–,–,–
"CN1c2nc(-c3ccc(Cl)cc3Cl)c(-c3ccc(Cl)cc3)cc2C(C(=O)NCO)CC1(C)C (single isomer, unassigned; enantiomer 1) [6-(4-CHLOROPHENYL)-7-(2,4-DICHLOROPHENYL)-N-(HYDROXYMETHYL)-1,2,2-TRIMETHYL-1,2,3,4-TETRAHYDRO-1,8-NAPHTHYRIDINE-4-CARBOXAMIDE (ENANTIOMERIC MIX)]",–,–,0.0037 µM,0.801 µM,-8 g,55%,25%,4.2 h,0.72 L/h/kg,0.076 µM,0.38 µM,0.88,0.04 µM,–,–,–
"CC1(C)CC(NC(=O)CCO)c2cc(-c3ccc(Cl)cc3)c(-c3ccc(Cl)cc3Cl)nc2O1 (single isomer, unassigned; enantiomer 1) [N-(6-(4-CHLOROPHENYL)-7-(2,4-DICHLOROPHENYL)-2,2-DIMETHYL-3,4-DIHYDRO-2H-PYRANO[2,3-B]PYRIDIN-4-YL)-3-HYDROXYPROPANAMIDE (ENANTIOMERIC MIX)]",–,–,0.0017 µM,2.46 µM,–,48%,85%,13 h,0.18 L/h/kg,–,–,–,0.38 µM,-11 g,–,–
"CC(C)(O)C(=O)NC1CC2(CCCCC2)Oc2nc(-c3ccccc3Cl)c(-c3ccc(Cl)cc3)cc21 (single isomer, unassigned; enantiomer 1) [N-(7'-(2-CHLOROPHENYL)-6'-(4-CHLOROPHENYL)-3',4'-DIHYDROSPIRO[CYCLOHEXANE-1,2'-PYRANO[2,3-B]PYRIDINE]-4'-YL)-2-HYDROXY-2-METHYLPROPANAMIDE (ENANTIOMERIC MIX)]",–,–,0.0007 µM,3.2 µM,–,28%,6%,1.9 h,3.72 L/h/kg,0.116 µM,3.5 µM,3.5,–,–,3 g,–
C[C@H](NC(=O)C(C)(C)Oc1ccc(C(F)(F)F)cn1)[C@@H](Cc1ccc(Cl)cc1)c1cccc(C#N)c1 [TARANABANT],–,–,–,–,–,49%,–,–,–,–,–,–,–,–,–,-10 g
